Assay results from ChEMBL document CHEMBL3865827, “A novel class of ethacrynic acid derivatives as promising drug-like potent generation of anticancer agents with established mechanism of action” (Eur J Med Chem, 2016).
Activity calls are given as the source filed them. The rule behind the calls is not given here.

What was measured:
HL-60 [1] = assay: Induction of apoptosis in human HL60 cells assessed as early apoptotic cells at 50 uM after 24 hrs by Annexin V/7AAD-dual staining based FACS analysis (reference value: 7.7 %); assay type: functional
How it was run: (§1)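 HL60 cells treated 24 h with EA (10 or 50 µM) or derivatives (5 µM); controls vehicle only. Annexin V/7-AAD staining, flow cytometry; cells classed as dead, necrotic/late apoptotic, intact or early apoptotic, as percentages.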

[2] = Antiproliferative activity against human OVCAR8 cells after 24 to 72 hrs by MTS assay; assay type: functional, cell-based; conditions: OVCAR-8
HL-60 [3] = assay: Induction of apoptosis in human HL60 cells assessed as necrotic/late apoptotic cells at 10 uM after 24 hrs by Annexin V/7AAD-dual staining based FACS analysis (reference value: 0.6 %); assay type: functional; how it was run: as §1
HCT-116 = assay: Induction of necrosis in human HCT116 cells assessed as increase in LDH release 50 uM after 24 to 48 hrs by fluorescence assay; assay type: functional, cell-based
HL-60 [4] = assay: Selectivity index, ratio of IC50 for Cyprinus carpio EPC to IC50 for human HL60 cells
[5] = Antiproliferative activity against human HL60 cells after 24 to 72 hrs by MTS assay; assay type: functional, cell-based; conditions: HL-60
How it was run: (§2)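 Cells plated, then dosed 24 h later with compounds in DMSO (1% final; controls DMSO alone), exposed 24 or 72 h. Proliferation inhibition measured as previously reported (MTS/NADH reagent). IC50 from duplicate experiments over 0.5 nM–100 µM. KB grown in D-MEM with 10% fetal calf serum, penicillin, streptomycin, fungizone, 5% CO2; other lines in complete RPMI. EPC are quiescent Cyprinus carpio endothelial progenitor cells.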

[6] = Cytotoxicity against human HL60 cells assessed as reduction in cell viability after 24 hrs by MTS assay; assay type: functional, cell-based; conditions: HL-60, 24 h
[7] = Antiproliferative activity against human HCT116 cells after 24 to 72 hrs by MTS assay; assay type: functional, cell-based; conditions: HCT-116
[8] = Cell cycle arrest in human HL60 cells assessed as accumulation at S phase at 2.5 uM after 24 hrs by propidium iodide-staining based FACS analysis (reference value: 48.9 %); assay type: functional; conditions: HL-60
How it was run: (§3)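 HL60 cells, 25,000 per well, exposed 24 and 48 h to 2.5 µM compounds; controls DMSO (1% final). Propidium iodide staining, flow cytometry; fractions in sub-G1, G0/G1, S and G2/M quantified.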

HL-60 [9] = assay: Induction of apoptosis in human HL60 cells assessed as early apoptotic cells at 10 uM after 24 hrs by Annexin V/7AAD-dual staining based FACS analysis (reference value: 7.7 %); assay type: functional; how it was run: as §1
HL-60 [10] = assay: Induction of apoptosis in human HL60 cells assessed as dead cells at 10 uM after 24 hrs by Annexin V/7AAD-dual staining based FACS analysis (reference value: 0.1 %); assay type: functional
KB [11] = assay: Selectivity index, ratio of IC50 for Cyprinus carpio EPC to IC50 for human KB cells
[12] = Cell cycle arrest in human HL60 cells assessed as accumulation at G2/M phase at 2.5 uM after 48 hrs by propidium iodide-staining based FACS analysis (reference value: 2.2 %); assay type: functional; conditions: HL-60; how it was run: as §3
HL-60 [13] = assay: Induction of apoptosis in human HL60 cells assessed as intact cells at 10 uM after 24 hrs by Annexin V/7AAD-dual staining based FACS analysis (reference value: 91.6 %); assay type: functional; how it was run: as §1
[14] = Antiproliferative activity against human PC3 cells after 24 to 72 hrs by MTS assay; assay type: functional, cell-based; conditions: PC-3
[15] = Cell cycle arrest in human HL60 cells assessed as accumulation at S phase at 2.5 uM after 48 hrs by propidium iodide-staining based FACS analysis (reference value: 52.6 %); assay type: functional; conditions: HL-60; how it was run: as §3
[16] = Cell cycle arrest in human HL60 cells assessed as accumulation at sub G1 phase at 2.5 uM after 24 hrs by propidium iodide-staining based FACS analysis (reference value: 2.6 %); assay type: functional; conditions: HL-60; how it was run: as §3
HL-60 [17] = assay: Induction of apoptosis in human HL60 cells assessed as early apoptotic cells at 10 to 50 uM after 24 hrs by Annexin V/7AAD-dual staining based FACS analysis; assay type: functional, cell-based; how it was run: as §1
HL-60 [18] = assay: Induction of apoptosis in human HL60 cells assessed as intact cells at 50 uM after 24 hrs by Annexin V/7AAD-dual staining based FACS analysis (reference value: 91.6 %); assay type: functional; how it was run: as §1
[19] = Antiproliferative activity against Cyprinus carpio EPC after 24 to 72 hrs by MTS assay
[20] = Cell cycle arrest in human HL60 cells assessed as accumulation at G0/G1 phase at 2.5 uM after 24 hrs by propidium iodide-staining based FACS analysis (reference value: 43.5 %); assay type: functional; conditions: HL-60; how it was run: as §3
HL-60 [21] = assay: Induction of apoptosis in human HL60 cells assessed as necrotic/late apoptotic cells at 50 uM after 24 hrs by Annexin V/7AAD-dual staining based FACS analysis (reference value: 0.6 %); assay type: functional; how it was run: as §1
HL-60 [22] = assay: Induction of apoptosis in human HL60 cells assessed as dead cells at 10 to 50 uM after 24 hrs by Annexin V/7AAD-dual staining based FACS analysis
[23] = Antiproliferative activity against human KB cells after 24 to 72 hrs by MTS assay; assay type: functional, cell-based; how it was run: as §2
[24] = Antiproliferative activity against human SKOV3 cells after 24 to 72 hrs by MTS assay; assay type: functional, cell-based; conditions: SK-OV-3
HL-60 [25] = assay: Induction of apoptosis in human HL60 cells assessed as necrotic/late apoptotic cells at 10 to 50 uM after 24 hrs by Annexin V/7AAD-dual staining based FACS analysis
[26] = Cell cycle arrest in human HL60 cells assessed as accumulation at G2/M phase at 2.5 uM after 24 hrs by propidium iodide-staining based FACS analysis (reference value: 5.1 %); assay type: functional; conditions: HL-60; how it was run: as §3
[27] = Antiproliferative activity against human MCF7 cells after 24 to 72 hrs by MTS assay; assay type: functional, cell-based
[28] = Cell cycle arrest in human HL60 cells assessed as accumulation at G0/G1 phase at 2.5 uM after 48 hrs by propidium iodide-staining based FACS analysis (reference value: 43.8 %); assay type: functional; conditions: HL-60; how it was run: as §3
MRC5 = assay: Induction of necrosis in human MRC5 SV2 cells assessed as increase in LDH release at 50 uM after 24 to 48 hrs by fluorescence assay; assay type: functional, cell-based
KB [29] = assay: Induction of necrosis in human KB cells assessed as increase in LDH release at 50 uM after 24 to 48 hrs by fluorescence assay; assay type: functional, cell-based
[30] = Cell cycle arrest in human HL60 cells assessed as accumulation at sub G1 phase at 2.5 uM after 48 hrs by propidium iodide-staining based FACS analysis (reference value: 1.4 %); assay type: functional; conditions: HL-60; how it was run: as §3
HL-60 [31] = assay: Induction of apoptosis in human HL60 cells assessed as intact cells at 10 to 50 uM after 24 hrs by Annexin V/7AAD-dual staining based FACS analysis; assay type: functional, cell-based; how it was run: as §1
HL-60 [32] = assay: Induction of apoptosis in human HL60 cells assessed as dead cells at 50 uM after 24 hrs by Annexin V/7AAD-dual staining based FACS analysis (reference value: 0.1 %); assay type: functional
HL-60 [33] = assay: Antiproliferative activity against human HL60 cells at 50 uM after 24 hrs by viacount-reagent based FACS analysis

C=C(CC)C(=O)c1ccc(OCC(=O)O)c(Cl)c1Cl [ETHACRYNIC ACID]
Activity (HL-60 [1]): 41.3% | IC50 [2]: 72 µM | Activity (HL-60 [3]): 0.9% | Activity (HCT-116): Active | Ratio IC50 (HL-60 [4]): >2 | IC50 [5]: 46 µM | IC50 [6]: 38 µM | IC50 [7]: 75 µM | Activity [8]: 43.6% | Activity (HL-60 [9]): 11.2% | Activity (HL-60 [10]): 0.1% | Ratio IC50 (KB [11]): >9 | Activity [12]: 1.3% | Activity (HL-60 [13]): 87.8% | IC50 [14]: 75 µM | Activity [15]: 54.1% | Activity [16]: 2.7% | Activity (HL-60 [17]): Active | Activity (HL-60 [18]): 57.9% | IC50 [19]: > 100 µM | Activity [20]: 45.4% | Activity (HL-60 [21]): 0.8% | Activity (HL-60 [22]): Active | IC50 [23]: 11 µM | IC50 [24]: > 100 µM | Activity (HL-60 [25]): Active | Activity [26]: 8.3% | IC50 [27]: 41 µM | Activity [28]: 41.5% | Activity (MRC5): Active | Activity (KB [29]): Active | Activity [30]: 3.1% | Activity (HL-60 [31]): Active | Activity (HL-60 [32]): 0% | Activity (HL-60 [33]): Active
